The list is a sample of the results.
Apaf-1 act: human Apaf-1 activation. Apaf-1 apoptosome caspase-3 activation, DEVD-Rh110 fluorescence; hits give low values. 330,000 compounds, 0.31% hits. activity change, negative = activation, % at 20 µM. AID 489031. O14727;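 active means activity change at or below -40% at 20 µM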
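Material: reconstituted apoptosome of Apaf-1, cytochrome c, caspase-9, procaspase-3; times: 30 min preincubation, 50 min reaction, room temperature; measured by: fluorescence, 540 nm emission, 480 nm excitation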
Rh110 interf act: interferes with Rh110 fluorescence, flagging false Apaf-1 activators; shares compounds with Apaf-1 act; Rh110 fluorescence interference, quenched caspase reaction, Ex480/Em540; fluorescence interference (activity change), % at 20 µM, hits read low; 980 tested, under 10 active; AID 504616;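 active means mean activity change at or below -40% when tested at 20 µM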
Apaf-1 act conf2: Apaf-1 (human) activation, single-dose confirmed. shares compounds with Apaf-1 act. activity change, negative = activation, % at 20 µM. 980 compounds, 5% hits. AID 504617. reconstituted apoptosome caspase-3 activity, DEVD-Rh110 fluorescence; hits give low values;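 active means mean activity change at or below -40%, meaning activation of 40% or more, at 20 µM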
Fluor interf act: counter-screen for Apaf-1 activators: fluorescence interference, dose response; fluorescence interference counterscreen, Apaf-1 activator assay; shares compounds with Apaf-1 act; EC50, µM; 55 tested, under 10 active; call rule not given here
Of the large screens only hits and unclear results are named; the others gave an inactive call (follow-up assays come after a bar, where shown).

CCOC(=O)C(NC(=O)c1ccccc1Cl)(Nc1ccc(C(F)(F)F)cc1)C(F)(F)F (centres undefined)	Apaf-1 act -406 | Rh110 interf act inactive | Apaf-1 act conf2 inactive
COc1ccc(CCNC(=O)CSc2nnc(C(C)N(C)C)n2Cc2ccccc2)cc1OC (centres undefined)	Apaf-1 act -60.4 | Rh110 interf act inactive | Apaf-1 act conf2 inactive
COc1cc(/C=C/C(=O)OCC(=O)Nc2cc(C)c(C)cc2[N+](=O)[O-])ccc1O	Apaf-1 act -71 | Rh110 interf act inactive | Apaf-1 act conf2 inactive
O=C(CSc1nnnn1-c1ccc(C(=O)O)cc1)NC1CC1	Apaf-1 act -324 | Rh110 interf act inactive | Apaf-1 act conf2 inactive
CCC(COC)Oc1cc(NCc2ccccc2)c2ncn(C(C)C)c2c1 (centres undefined)	none
Nc1ccc2c(c1)C(=O)C(=O)c1ccccc1-2	none
O=C(O)CC(C(=O)O)N1C(=O)/C(=C/C=C/c2ccco2)SC1=S (centres undefined)	none
c1cc2cn[nH]c2cc1NC1CCCCCC1	none
COc1ccc(/C=N/Nc2cc(N(C)C)nc(N(C)C)n2)cc1	none
CN1CCN(c2ccc(NC(=O)c3ccc(-c4ccc(Cl)cc4)o3)cc2)CC1	none
Cn1nccc1C(=O)N1CCN(C23CC4CC(CC(C4)C2)C3)CC1	Apaf-1 act -56 | Rh110 interf act inactive | Apaf-1 act conf2 inactive
c1ccc(-c2nc(C3CCCCC3)no2)cc1	Apaf-1 act -153.7 | Rh110 interf act inactive | Apaf-1 act conf2 inactive
COC(=O)c1ccc(C(=O)Nc2ccc(N)cc2N)cc1	none
COc1cccc(-c2sc3ccccc3c2-c2ccc(OCCN3CCCC3)cc2)c1	none
Fc1ccccc1Nc1nc(-c2ccncc2)nc2ccccc12	Apaf-1 act -321.1 | Rh110 interf act inactive | Apaf-1 act conf2 inactive
Cc1cccc(NC(=S)Nc2cccc3ccccc23)c1	none
CC(C)(C)c1cc(CCC(=O)Nc2ccncc2)cc(C(C)(C)C)c1O	Apaf-1 act -450.4 | Rh110 interf act inactive | Apaf-1 act conf2 inactive
Cc1c(C)n(CC(O)CN2CCN(C)CC2)c2ccccc12 (centres undefined)	Apaf-1 act -67 | Rh110 interf act inactive | Apaf-1 act conf2 inactive
Cc1cccnc1NC(=O)c1ccc(OCC2CCCO2)cc1 (centres undefined)	none
Cc1ccc(C=Nc2ccc(N(C)C)cc2)o1	none
COCCCC/C(=N\OCCN)c1ccc(C(F)(F)F)cc1	none
Cc1cccc(NC2=C(NC(=O)c3ccccc3)C(=O)c3ccccc3C2=O)c1	none
N#Cc1nc(-c2ccc(OCc3ccc(Cl)cc3)cc2)oc1N1CCC(C(N)=O)CC1	Apaf-1 act -82 | Rh110 interf act inactive | Apaf-1 act conf2 -96 | Fluor interf act inactive
O=C1CCNc2cc3ccccc3cc21	none
CCn1c(=NC(=O)c2ccco2)sc2cccc(F)c21	Apaf-1 act -432 | Rh110 interf act inactive | Apaf-1 act conf2 inactive
CCCN(CC(=O)Nc1ccccc1C)C(=O)C1CCCN(C(=O)c2ccc(Cl)cc2)C1 (centres undefined)	none
O=C(NCCOc1nc(N2CCCCC2)nc(N2CCCCC2)n1)Nc1ccccc1	none
CCOc1cc2[nH]c(=O)n(CCCCC(=O)NCc3ccco3)c(=O)c2cc1OCC	Apaf-1 act -190 | Rh110 interf act inactive | Apaf-1 act conf2 inactive
COC(=O)C1=C(N)OC2=C(C(=O)CC(C)(C)C2)C1c1cccnc1 (centres undefined)	Apaf-1 act -308 | Rh110 interf act inactive | Apaf-1 act conf2 inactive
O=C(c1ccccc1)N1CCCC(c2ccc(Cl)cc2)=N1	Apaf-1 act -41.5 | Rh110 interf act inactive | Apaf-1 act conf2 inactive
COC(=O)c1nn(-c2ccc(OC)cc2)c(=O)cc1Sc1ccc(C)cc1	Apaf-1 act -333 | Rh110 interf act inactive | Apaf-1 act conf2 inactive
C#CCOCCOCCOCCNc1nc(N2CCN(C(=O)[C@H]([C@@H](C)CC)n3cc(CCCCN)nn3)CC2)nc(N2CCN(C(=O)[C@H]([C@@H](C)CC)n3cc(CCCN=C(N)N)nn3)CC2)n1	none
CCCCC[n+]1ccn(C2=C([O-])c3ccccc3C(=O)/C2=N\S(=O)(=O)c2ccccc2)c1	none
Cc1cc(C)cc(Oc2coc3cc(OC(=O)c4cccs4)ccc3c2=O)c1	Apaf-1 act -560 | Rh110 interf act inactive | Apaf-1 act conf2 inactive
CC(C)NC1=C(Cl)C(=O)c2ccccc2C1=O	none
COC(=O)c1ccc(-c2ncc(-c3cccc4ccccc34)o2)cc1	none
CCOC(=O)c1ccc(N=c2sc(C(=O)OC)cc(=O)n2CCCN2CCOCC2)cc1	none
COc1cc(C(=O)NC(C)c2ccc(-n3ccnc3)cc2)cc(OC)c1C (centres undefined)	none
CC(=O)N1CCN(C2=Nc3cccc4cccc2c34)CC1	none
CC(C)C(C(=O)O)N1C(=O)/C(=C/C=C/c2ccco2)SC1=S (centres undefined)	none
COc1cc2oc3ccccc3c2cc1N(CC(=O)N1CCCCC1)S(=O)(=O)c1ccc(C)cc1	Apaf-1 act -236.4 | Rh110 interf act inactive | Apaf-1 act conf2 inactive
CCN(CC)c1nc(OCCNC(=O)Nc2ccccc2)nc(N(CC)CC)n1	Apaf-1 act -52 | Rh110 interf act inactive | Apaf-1 act conf2 inactive
c1csc(Cc2nn3c(-c4n[nH]c5c4CCC5)nnc3s2)c1	none
CC(=O)N1CCc2c(sc(NC(=O)c3cccc(N4C(=O)CCC4=O)c3)c2C(N)=O)C1	none
c1ccc2c(C[C@@H]3CNCCN3CC3CCCCC3)cccc2c1	none
COC(=O)c1ccccc1NC1=C/C(=N\S(=O)(=O)c2cccs2)c2ccccc2C1=O	none
Cc1ccc(/C=C2\SC(=S)N(CCC(=O)NNC(=O)c3ccc(O)cc3)C2=O)cc1	Apaf-1 act -63 | Rh110 interf act inactive | Apaf-1 act conf2 inactive
COc1cccc2cc(C(=O)NCc3ccc(Cl)cc3)c(=N)oc12	none
CCC(=Nc1ccc(N)cc1)C1=C(O)C(C(=O)OC)C(C)(C)CC1=O (centres undefined)	none
CC1=NN(c2ccc(C)cc2C)C(=O)C1C(c1cccc(O)c1)C1C(=O)N(c2ccc(C)cc2C)N=C1C (centres undefined)	none
CCn1nc(C(=O)Nc2ccccc2C)c(Cl)c1Cl	Apaf-1 act -137.0 | Rh110 interf act inactive | Apaf-1 act conf2 inactive
CCOc1ccc2nc(N(CCN(C)C)C(=O)c3ccc4c(c3)CCCC4)sc2c1	none

Screening data deposited in PubChem by Sanford-Burnham Center for Chemical Genomics.
